Data as given in ChEMBL document CHEMBL1142304, “Synthesis and biological activity of phosphonate analogues and geometric isomers of the highly potent phosphoantigen (E)-1-hydroxy-2-methylbut-2-enyl 4-diphosphate” (J Med Chem, 2008).
Values belong to the molecule of their own block, whether it stands above or below them. Calls of active or inactive are those of the source. No cut-off for these calls is given here.

Tests used:
[1] = Agonist activity at human Vgamma9Vdelta2 receptor expressed in T cells assessed as stimulation of TNFalpha release by ELISA; format: functional, cell-based; conditions: T-cell
T-cell [2] = experiment: Effect on proliferation of human T cell expressing Vgamma9Vdelta2 receptor in cynomolgus monkey co-treated with IL2 assessed as circulating T cells in blood at 0.02 mg/kg, iv; format: functional, organism-based; parameters: dose 0.02 mg/kg
Procedure, shortened: (§1)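 Cynomolgus monkeys were dosed i.v. in Ringer lactate, either as a 30 min infusion (50 mL) or as a bolus depending on the series, with IL-2 0.6 M IU s.c. daily for 5 days. Blood was sampled predose and on days 4, 5, 7, 11 and 14. Circulating γδ-cells were counted by flow cytometry (Vγ9/CD3/CD69 staining, counting beads).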

T-cell [3] = experiment: Effect on proliferation of human T cell expressing Vgamma9Vdelta2 receptor in cynomolgus monkey co-treated with IL2 assessed as circulating T cells in blood at 5 mg/kg, iv; format: functional, organism-based; parameters: dose 5 mg/kg
Procedure, shortened: (§2)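 Purpose-bred cynomolgus monkeys (7 male, 7 female, 1.8–3.5 kg) got an i.v. bolus in Ringer lactate, with IL-2 0.6 M IU s.c. daily for 5 days. Blood was taken predose and on days 4, 5, 7, 11 and 14. Whole-blood flow cytometry used anti-Vγ9, CD3 and CD69 staining, red-cell lysis and counting fluorospheres for absolute counts.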

T-cell [4] = experiment: Effect on proliferation of human T cell expressing Vgamma9Vdelta2 receptor in cynomolgus monkey co-treated with IL2 assessed as circulating T cells in blood at 10 mg/kg, iv; format: functional, organism-based; parameters: dose 10 mg/kg; procedure, shortened: as §2
[5] = Effect on proliferation of human T cell expressing Vgamma9Vdelta2 receptor in cynomolgus monkey co-treated with IL2 assessed as circulating T cells in blood at 2.5 mg/kg, iv; format: functional; procedure, shortened: as §1
Rattus norvegicus = experiment: Drug level in iv dosed rat assessed as recovered compound after 7 days; format: ADME, organism-based; conditions: in vivo, 168 h
[6] = Drug level in iv dosed rat assessed as excreted compound in urine; format: ADME, organism-based; conditions: read-out: Drug uptake
[7] = Chemical stability at 4 degC after 7 days; format: physicochemical; conditions: 168 h
Procedure, shortened: (§3)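 Pyrophosphate analogue tested as 0.3 mM solution and pyrophosphonate analogue as 0.5 mM solution under the stated temperature, 0.1 N HCl or H2O2 stress. Degradation was measured by ionic chromatography with conductometric detection and estimated as % of relative area.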

[8] = Chemical stability assessed as degradation at 25 degC after 7 days; format: physicochemical; conditions: 168 h; procedure, shortened: as §3
[9] = Chemical stability assessed as degradation at 60 degC after 24 hrs; format: physicochemical; conditions: read-out: Activity; procedure, shortened: as §3
[10] = Chemical stability assessed as degradation in 3% H2O2 at 60 degC after 2 hrs; format: physicochemical; conditions: read-out: Activity; procedure, shortened: as §3

Structure (SMILES): C/C(=C/CO)CCP(=O)(O)O
- EC50 [1]: > 100000 nM

Structure (SMILES): C/C(=C\CO)COP(=O)(O)OP(=O)(O)O
- EC50 [1]: 93.5 nM

Structure (SMILES): C/C(=C/CO)COP(=O)(O)OP(=O)(O)O
- EC50 [1]: > 100000 nM

Structure (SMILES): C/C(=C/COP(=O)(O)OP(=O)(O)O)CO
- EC50 [1]: 252 nM

Structure (SMILES): C/C(=C/CO)CCP(=O)(O)OP(=O)(O)O
- EC50 [1]: > 100000 nM

Molecules with a lower EC50 [1], results first:

- EC50 [1]: 0.39 nM
- Drug uptake (Rattus norvegicus): 80%
- dose excreted [6]: 50%
- Stability [7]: Stable
- degradation [8]: 5%
- degraded at 24 h [9]: 14%
- degraded at 2 h [10]: 4%
Structure (SMILES): C/C(=C\COP(=O)(O)OP(=O)(O)O)CO
- Activity (T-cell [2]): Active
- Activity (T-cell [3]): Active
- Activity (T-cell [4]): Active
- Activity [5]: 40%

- EC50 [1]: 23.9 nM
Structure (SMILES): CC(O)(CBr)CCOP(=O)(O)OP(=O)(O)O (configuration not stated) [BROMOHYDRIN PYROPHOSPHATE]
